Results taken from PMC4938767 (Structure (London, England : 1993), 2016).

Legend:
[1] = tested on: substrate polypeptide MKAV24; type: biochemical; conditions: for Wild-type efficiency (%): catalytic efficiency relative to hNaa60 WT; for Kcat/Km: hNaa60 variant, substrate peptide MKAV24, 50 mM HEPES pH 7.5, 100 mM NaCl, 2 mM EDTA, DTNB, 412 nm; for reduction in catalytic efficiency: substrate MKAV24, compared to hNaa60 WT; for catalytic efficiency (in words): β3–β4 loop contact mutants; for change in Km (in words): substrate MKAV24, vs hNaa60 WT
How it was run: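 Purified hNaa60 variants (His-SUMO tag cleaved, nickel-purified) with peptide and Ac-CoA in assay buffer, quenched with 3.2 M guanidinium-HCl/100 mM sodium phosphate pH 6.8. CoA detected with DTNB (2 mM final) at 412 nm, negative-control background subtracted. Thiophenolate quantified with ε = 13.7 × 103 M−1 cm−1. Rates taken in the linear phase and fitted for kinetic constants.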

[2] = DSF / purification stability of hNaa60 point mutants; conditions: for initial fluorescence (in words): vs hNaa60 WT; for stability on purification (in words): data not shown
hNaa60 1–184 = test: Size-exclusion chromatography, dimer to monomer transition; set-up: species or system human; conditions: with Ac-CoA
[3] = tested on: N-terminal acetyltransferase Naa50; conditions: ref Evjenth et al., 2012; cited from earlier work
other acetyltransferases = conditions: ref De Angelis et al., 1998; Thompson et al., 2001; cited from earlier work

Y38A: hNaa60 point mutant, peptide anchoring residue
Wild-type efficiency (%) ([1]; substrate MKAV24): <10% | catalytic activity (in words) ([1]; substrate MKAV24): complete loss of catalytic activity

WT: wild-type hNaa60 enzyme
Wild-type efficiency (%) ([1]; substrate MKAV24): 100% | melting point (apo) ([2]; DSF, apo hNaa60): 47.9 °C

Y165F: hNaa60 point mutant, peptide anchoring residue
Wild-type efficiency (%) ([1]; substrate MKAV24): 24.4% | Kcat/Km [1]: 90 M⁻¹ s⁻¹ | reduction in catalytic efficiency [1]: approximately 4 fold

I84A: hNaa60 point mutant, β3–β4 loop contact
Wild-type efficiency (%) ([1]; substrate MKAV24): 200.4% | Kcat/Km [1]: 758 M⁻¹ s⁻¹ | catalytic efficiency (in words) ([1]; substrate MKAV24): modest overall effect on catalytic efficiency | destabilization compared to hNaa60 WT (in words) ([2]; DSF): clearly destabilized compared to hNaa60 WT | initial fluorescence (in words) ([2]; DSF): higher initial fluorescence

L140A: hNaa60 point mutant, M1p hydrophobic pocket
Wild-type efficiency (%) ([1]; substrate MKAV24): 56.0% | Kcat/Km [1]: 210 M⁻¹ s⁻¹ | catalytic efficiency (kcat/Km) as fold of hNaa60 WT ([1]; substrate MKAV24): approximately 0.5 fold

D81A: hNaa60 point mutant, β3–β4 loop contact
Wild-type efficiency (%) ([1]; substrate MKAV24): 136.9% | Kcat/Km [1]: 518 M⁻¹ s⁻¹ | catalytic efficiency (in words) ([1]; substrate MKAV24): modest overall effect on catalytic efficiency | destabilization compared to hNaa60 WT (in words) ([2]; DSF): clearly destabilized compared to hNaa60 WT | initial fluorescence (in words) ([2]; DSF): higher initial fluorescence

P35A: hNaa60 point mutant, M1p hydrophobic pocket
Kcat/Km [1]: 60 M⁻¹ s⁻¹ | reduction in catalytic efficiency [1]: ~6 fold | change in Km (in words) [1]: small increase in Km

CC(=O)SCCNC(=O)CCNC(=O)[C@H](O)C(C)(C)COP(=O)(O)OP(=O)(O)OC[C@H]1O[C@@H](n2cnc3c(N)ncnc32)[C@H](O)[C@@H]1OP(=O)(O)O [Ac-CoA, acetyl CoA]
elution of hNaa60 1–184 (oligomeric state, in words) (hNaa60 1–184): elutes at a column volume corresponding to twice the theoretical size of the enzyme

I167A: hNaa60 point mutant, M1p hydrophobic pocket
Wild-type efficiency (%) ([1]; substrate MKAV24): 33.3% | Kcat/Km [1]: 123 M⁻¹ s⁻¹ | reduction in catalytic efficiency [1]: ~3 fold | change in Km (in words) [1]: small increase in Km

Y97F: hNaa60 point mutant, catalytic residue
Wild-type efficiency (%) ([1]; substrate MKAV24): <10% | catalytic activity (in words) ([1]; substrate MKAV24): complete loss of catalytic activity

H138A: hNaa60 point mutant, catalytic residue
stability on purification (in words) [2]: unstable and could not be purified

CCNC(=O)CCNC(=O)[C@H](O)C(C)(C)COP(=O)(O)OP(=O)(O)OC[C@H]1O[C@@H](n2cnc3c(N)ncnc32)[C@H](O)[C@@H]1OP(=O)(O)O [desulfoCoA]
inhibitor type (Naa50) [3]: competitive inhibitor | inhibitor type (other acetyltransferases) (other acetyltransferases): competitive inhibitor

I36A: hNaa60 point mutant, M1p hydrophobic pocket
Kcat/Km [1]: 60 M⁻¹ s⁻¹ | reduction in catalytic efficiency [1]: ~6 fold | change in Km (in words) [1]: small increase in Km | destabilization compared to hNaa60 WT (in words) ([2]; DSF): did not show any signs of destabilization

P35A/I36A/I167A: hNaa60 triple mutant
Wild-type efficiency (%) ([1]; substrate MKAV24): <10% | catalytic activity (in words) ([1]; substrate MKAV24): not able to detect any catalytic activity

Y164A: hNaa60 point mutant, β3–β4 loop contact
Wild-type efficiency (%) ([1]; substrate MKAV24): 141.7% | Kcat/Km [1]: 535 M⁻¹ s⁻¹

Y164F: hNaa60 point mutant, β3–β4 loop contact
Wild-type efficiency (%) ([1]; substrate MKAV24): 154.9% | Kcat/Km [1]: 585 M⁻¹ s⁻¹ | destabilization compared to hNaa60 WT (in words) ([2]; DSF): clearly destabilized compared to hNaa60 WT

H138F: hNaa60 point mutant, catalytic residue
stability on purification (in words) [2]: unstable and could not be purified
